Values belong to the compound of their own block, whether it stands above or below them.
Assays:
Cavia porcellus [1] = organism: Cavia porcellus; assay: Compound was evaluated for the displacement of [3H]LTD4 on guinea pig lung parenchymal membranes; parameters: species or system Lung parenchyma
Method in brief: (§1)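 Membranes from perfused lungs of male Hartley guinea pigs (300-400 g) in PIPES pH 7.5 with 10 mM CaCl2, 10 mM MgCl2, 2 mM cysteine and 2 mM glycine. 1 nM 3H-LTD4 at 22 °C for 30 min; nonspecific binding with 2 uM LTD4. Filtration, then scintillation counting. IC50 by nonlinear least squares, Ki by Cheng-Prusoff; mean of two experiments in duplicate.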

Cavia porcellus [2] = assay: Protection of conscious guinea pig lung function was determined by comparison of time required for the challenged animals to exhibit labored abdominal breathing after oral dose of 10 uM/kg; format: functional
Method in brief: (§2)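 Conscious guinea pigs pretreated with indomethacin (10 mg/kg ip) and propranolol (5 mg/kg ip). Compound in PEG400 (<10% v/v)/PBS given orally 180 min before a challenge of up to 5 min with aerosolized 60 uM LTD4. Time to abdominal dyspnea scored blind. % protection is taken against vehicle controls; no end point by 300 s counts as 100%. Unpaired t test.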

Cavia porcellus [3] = organism: Cavia porcellus; assay: Dissociation constant on guinea pig tracheal spirals utilizing LTE4 as agonist; settings: Trachea
Cavia porcellus [4] = organism: Cavia porcellus; assay: Inhibition of LTE4 (8 nM) induced contraction of guinea pig tracheal spirals at a concentration of 10 nM; format: functional, Trachea
Method in brief: (§3)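 Paired tracheal spirals at 37 °C in Krebs gassed with 95% O2/5% CO2 under 2 g tension, given repeated LTE4 challenges of 10 min. Compound or vehicle added 10 min before a third challenge. % inhibition = (2nd − 3rd response)/2nd × 100, corrected by subtracting the vehicle value. Paired t test, n ≥ 4.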

[5] = Negative logarithm of the molar dissociation constant; format: ADME
Method in brief: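 Paired guinea pig tracheal spirals at 37 °C in Krebs gassed with 95% O2/5% CO2, 2 g resting tension. Responses expressed relative to 30 uM carbachol. Antagonist or vehicle preincubated 30 min, then cumulative LTE4 concentration-response curves, one per tissue. EC50 by linear regression; KB = [antagonist]/(dose ratio − 1), per Furchgott.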

Cavia porcellus [6] = assay: Protection of conscious guinea pig lung function was determined by comparison of time required for the challenged animals to exhibit labored abdominal breathing after oral dose of 3 uM/kg; format: functional; method in brief: as §2
Cavia porcellus [7] = organism: Cavia porcellus; assay: Inhibition of LTE4 (8 nM) induced contraction of guinea pig tracheal spirals at a concentration of 3.3 uM; NS=not statistically significant; format: functional; settings: Trachea; method in brief: as §3
Cavia porcellus [8] = organism: Cavia porcellus; assay: Inhibition of LTE4 (8 nM) induced contraction of guinea pig tracheal spirals at a concentration of 3.3 uM; format: functional, Trachea; method in brief: as §3
Cavia porcellus [9] = assay: Protection of conscious guinea pig lung function was determined by comparison of time required for the challenged animals to exhibit labored abdominal breathing after oral dose of 1 uM/kg; format: functional; method in brief: as §2
Cavia porcellus [10] = organism: Cavia porcellus; assay: Inhibition of LTE4 (8 nM) induced contraction of guinea pig tracheal spirals at a concentration of 0.1 uM; format: functional, Trachea; method in brief: as §3
Cavia porcellus [11] = organism: Cavia porcellus; assay: Inhibition of LTE4 (8 nM) induced contraction of guinea pig tracheal spirals at a concentration of 100 nM; format: functional, Trachea; method in brief: as §3
Cavia porcellus [12] = organism: Cavia porcellus; assay: Inhibition of LTE4 (8 nM) induced contraction of guinea pig tracheal spirals at a concentration of 0.5 uM; NS=not statistically significant; format: functional; settings: Trachea; method in brief: as §3
Cavia porcellus [13] = organism: Cavia porcellus; assay: Inhibition constant for the displacement of [3H]LTD4 on guinea pig lung parenchymal membranes; parameters: species or system Lung parenchyma; method in brief: as §1
Cavia porcellus [14] = organism: Cavia porcellus; assay: Inhibition of LTE4 (8 nM) induced contraction of guinea pig tracheal spirals at a concentration of 1 nM; format: functional, Trachea; method in brief: as §3
Cavia porcellus [15] = assay: Protection of conscious guinea pig lung function was determined by comparison of time required for the challenged animals to exhibit labored abdominal breathing after oral dose of 30 uM/kg; format: functional; method in brief: as §2
Cavia porcellus [16] = organism: Cavia porcellus; assay: Inhibition of LTE4 (8 nM) induced contraction of guinea pig tracheal spirals at a concentration of 10 uM; format: functional, Trachea; method in brief: as §3
Cavia porcellus [17] = organism: Cavia porcellus; assay: Inhibition of LTE4 (8 nM) induced contraction of guinea pig tracheal spirals at a concentration of 0.33 uM; format: functional, Trachea; method in brief: as §3

SMILES: COc1cc(C(=O)NS(=O)(=O)c2ccccc2C)ccc1Cc1cn(C)c2ccc(C(=O)NCC3CCCC3)cc12
Inhibition (Cavia porcellus [4]): 36%
Ki (Cavia porcellus [1]): 3.21 nM
Kb (Cavia porcellus [3]): 4.28 nM

SMILES: COc1cc(C(=O)NS(=O)(=O)c2ccccc2)ccc1Cn1cc(CCC(=O)O)c2ccc(NC(=O)CC3CCCC3)cc21
Protection (Cavia porcellus [2]): 35%
Kb (Cavia porcellus [3]): 0.0731 nM

SMILES: COc1cc(C(=O)O)ccc1Cn1cc(C)c2ccc(C(=O)NCC3CCCC3)cc21
NS (Cavia porcellus [7]): not statistically significant

SMILES: CCCCOC(=O)Nc1ccc2c(Br)c(Br)n(Cc3ccc(C(=O)O)cc3OC)c2c1
NS (Cavia porcellus [7]): not statistically significant

SMILES: COc1cc(C(=O)O)ccc1Cc1nn(C)c2ccc(C(=O)NCC3CCCC3)cc12
Inhibition (Cavia porcellus [8]): 37%

SMILES: COc1cc(C(=O)O)ccc1Cn1cc(C(C)=O)c2ccc(NC(=O)OC3CCCC3)cc21
Inhibition (Cavia porcellus [10]): 83%

SMILES: COc1cc(C(=O)NS(=O)(=O)c2ccccc2C)ccc1Cn1ccc2ccc(OCCC3CCCC3)cc21
Inhibition (Cavia porcellus [11]): 21%

SMILES: CCN(CC)C(=O)/C=C/c1cn(Cc2ccc(C(=O)NS(=O)(=O)c3ccccc3C)cc2OC)c2cc(C(=O)NCC3CCCC3)ccc12
Ki (Cavia porcellus [1]): 4.9 nM

SMILES: COc1cc(C(=O)O)ccc1Cn1cc(Cl)c2ccc(NC(=O)OC3CCCC3)cc21
Inhibition (Cavia porcellus [10]): 41%

SMILES: CCCCOC(=O)Nc1ccc2c(C)c(C)n(Cc3ccc(C(=O)O)cc3OC)c2c1
NS (Cavia porcellus [12]): not statistically significant
Inhibition (Cavia porcellus [8]): 81%

SMILES: COc1cc(C(=O)O)ccc1Cn1ccc2ccc(C(=O)OCC3CCCC3)cc21
Inhibition (Cavia porcellus [16]): 74%
Inhibition (Cavia porcellus [8]): 10%

SMILES: CCCC(=O)c1cn(Cc2ccc(C(=O)NS(=O)(=O)c3ccccc3)cc2OC)c2cc(NC(=O)CC3CCCC3)ccc12
Kb (Cavia porcellus [3]): 0.496 nM

SMILES: COc1cc(C(=O)O)ccc1Cn1ccc2ccc(C(=O)NCC3CCCC3)cc21
Inhibition (Cavia porcellus [8]): 45%

SMILES: COc1cc(C(=O)NS(=O)(=O)c2ccccc2)ccc1Cn1cc(C(C)=O)c2ccc(NC(=O)OC3CCCC3)cc21
Kb (Cavia porcellus [3]): 0.123 nM

SMILES: COc1cc(C(=O)NS(=O)(=O)c2ccccc2)ccc1Cn1cc(CCC(N)=O)c2ccc(OCCC3CCCC3)cc21
Inhibition (Cavia porcellus [4]): 29%
Kb (Cavia porcellus [3]): 10.3 nM

SMILES: COc1cc(C(=O)O)ccc1Cc1cn(C)c2ccc(NC(=O)CC3CCCC3)cc12
Inhibition (Cavia porcellus [10]): 94%

SMILES: CCCCOC(=O)Nc1ccc2cc(C)n(Cc3ccc(C(=O)O)cc3OC)c2c1
Inhibition (Cavia porcellus [8]): 41%

SMILES: COc1cc(C(=O)O)ccc1Cn1ccc2ccc(OCCC3CCCC3)cc21
Inhibition (Cavia porcellus [16]): 75%

SMILES: COc1cc(C(=O)NS(=O)(=O)c2ccccc2C)ccc1Cn1cc(CCC(=O)N2CCCC2)c2ccc(C(=O)NCC3CCCC3)cc21
Protection (Cavia porcellus [6]): 49%

SMILES: CCN(CC)C(=O)CCc1cn(Cc2ccc(C(=O)NS(=O)(=O)c3ccccc3C)cc2OC)c2cc(C(=O)NCC3CCCC3)ccc12
Ki (Cavia porcellus [1]): 0.54 nM

SMILES: COc1cc(C(=O)O)ccc1Cn1cc(C)c2ccc(NC(=O)CC3CCCC3)cc21
Inhibition (Cavia porcellus [10]): 59%

SMILES: CCCC(=O)c1cn(Cc2ccc(C(=O)O)cc2OC)c2cc(NC(=O)CC3CCCC3)ccc12
Inhibition (Cavia porcellus [10]): 96%

SMILES: COc1cc(C(=O)NS(=O)(=O)c2ccccc2)ccc1Cc1cn(C)c2ccc(NC(=O)OC3CCCC3)cc12
pKB [5]: 9.69

Second part, led by results:

Ki (Cavia porcellus [1]): 2.32 nM
Kb (Cavia porcellus [3]): 0.65 nM
SMILES: COc1cc(C(=O)NS(=O)(=O)c2ccccc2C)ccc1Cn1cc(CC(C)C(=O)N(C)C)c2ccc(C(=O)NCC3CCCC3)cc21 (centres undefined)
Protection (Cavia porcellus [2]): 37%

Kb (Cavia porcellus [3]): 12.1 nM
SMILES: COc1cc(C(=O)NS(=O)(=O)c2ccccc2C)ccc1Cc1cn(C(C)C(=O)N(C)C)c2ccc(C(=O)NCC3CCCC3)cc12 (centres undefined)

pKB [5]: 7.84
SMILES: COc1cc(C(=O)O)ccc1Cc1cn(C)c2ccc(NC(=O)OC3CCCC3)cc12

Kb (Cavia porcellus [3]): 0.095 nM
SMILES: COc1cc(C(=O)NS(=O)(=O)c2ccccc2C)ccc1Cn1cc(CCC(N)=O)c2ccc(NC(=O)CC3CCCC3)cc21
Protection (Cavia porcellus [6]): 63%

Kb (Cavia porcellus [3]): 0.273 nM
SMILES: COC(=O)CCc1cn(Cc2ccc(C(=O)NS(=O)(=O)c3ccccc3)cc2OC)c2cc(NC(=O)CC3CCCC3)ccc12
Protection (Cavia porcellus [2]): 63%

Kb (Cavia porcellus [3]): 0.106 nM
SMILES: COc1cc(C(=O)NS(=O)(=O)c2ccccc2C)ccc1Cn1ccc2ccc(NC(=O)CC3CCCC3)cc21
Protection (Cavia porcellus [9]): 40%

Kb (Cavia porcellus [3]): 0.0197 nM
SMILES: CNC(=O)CCc1cn(Cc2ccc(C(=O)NS(=O)(=O)c3ccccc3)cc2OC)c2cc(NC(=O)CC3CCCC3)ccc12
Protection (Cavia porcellus [2]): 74%

Ki (Cavia porcellus [1]): 1.87 nM
SMILES: COc1cc(C(=O)NS(=O)(=O)c2ccccc2C)ccc1Cc1nn(C)c2ccc(C(=O)NCC3CCCC3)cc12

Kb (Cavia porcellus [3]): 20.7 nM
SMILES: COc1cc(C(=O)O)ccc1Cn1ccc2ccc(NC(=O)CC3CCCC3)cc21
Inhibition (Cavia porcellus [10]): 34%

Kb (Cavia porcellus [3]): 15.7 nM
SMILES: COc1cc(C(=O)O)ccc1Cn1ccc2ccc(NC(=O)OC3CCCC3)cc21
Inhibition (Cavia porcellus [10]): 61%

pKB [5]: 8.44
SMILES: CCCn1cc(Cc2ccc(C(=O)NS(=O)(=O)c3ccccc3)cc2OC)c2cc(NC(=O)OC3CCCC3)ccc21

pKB [5]: 7.32
SMILES: COc1cc(C(=O)O)ccc1Cc1c[nH]c2ccc(NC(=O)OC3CCCC3)cc12

Ki (Cavia porcellus [13]): 1.53 nM
Kb (Cavia porcellus [3]): 0.399 nM
SMILES: CNC(=O)CCc1cn(Cc2ccc(C(=O)NS(=O)(=O)c3ccccc3C)cc2OC)c2cc(C(=O)NCC3CCCC3)ccc12
Inhibition (Cavia porcellus [14]): 57%
Protection (Cavia porcellus [15]): 44%

Ki (Cavia porcellus [1]): 0.43 nM
SMILES: CCN(CC)C(=O)CCn1cc(Cc2ccc(C(=O)NS(=O)(=O)c3ccccc3C)cc2OC)c2cc(C(=O)NCC3CCCC3)ccc21

pKB [5]: 7.84
SMILES: COc1cc(C(=O)NS(=O)(=O)c2ccccc2)ccc1Cc1cn(C2CCCC2)c2ccc(NC(=O)OC3CCCC3)cc12

pKB [5]: 7.67
SMILES: COc1cc(C(=O)O)ccc1Cc1cn(C2CCCC2)c2ccc(NC(=O)OC3CCCC3)cc12

Kb (Cavia porcellus [3]): 0.243 nM
SMILES: COc1cc(C(=O)NS(=O)(=O)c2ccccc2)ccc1Cn1ccc2ccc(NC(=O)CC3CCCC3)cc21
Protection (Cavia porcellus [15]): 43%

Kb (Cavia porcellus [3]): 0.29 nM
SMILES: COc1cc(C(=O)NS(=O)(=O)c2ccccc2)ccc1Cn1ccc2ccc(NC(=O)OC3CCCC3)cc21

pKB [5]: 9.84
SMILES: COc1cc(C(=O)NS(=O)(=O)c2ccccc2)ccc1Cc1c[nH]c2ccc(NC(=O)OC3CCCC3)cc12

Ki (Cavia porcellus [1]): 0.3 nM
Kb (Cavia porcellus [3]): 0.245 nM
SMILES: COc1cc(C(=O)NS(=O)(=O)c2ccccc2C)ccc1Cc1cn(C)c2ccc(NC(=O)CC3CCCC3)cc12

Kb (Cavia porcellus [3]): 92.7 nM
SMILES: CCCCOC(=O)Nc1ccc2c(Cl)cn(Cc3ccc(C(=O)O)cc3OC)c2c1
Inhibition (Cavia porcellus [17]): 52%

Kb (Cavia porcellus [3]): 4.45 nM
SMILES: COc1cc(C(=O)NS(=O)(=O)c2ccccc2C)ccc1Cn1cc(CCC(=O)N2CCC(C)(C)CC2)c2ccc(C(=O)NCC3CCCC3)cc21

Kb (Cavia porcellus [3]): 0.289 nM
SMILES: COc1cc(C(=O)NS(=O)(=O)c2ccccc2C)ccc1Cn1cc(CCC(=O)N2CCOCC2)c2ccc(C(=O)NCC3CCCC3)cc21
Protection (Cavia porcellus [2]): 53%

Kb (Cavia porcellus [3]): 0.718 nM
SMILES: COc1cc(C(=O)NS(=O)(=O)c2ccccc2)ccc1Cn1cc(Cl)c2ccc(NC(=O)OC3CCCC3)cc21

Ki (Cavia porcellus [1]): 9.89 nM
SMILES: COc1cc(C(=O)NS(=O)(=O)c2ccccc2C)ccc1Cn1cc(C)c2ccc(C(=O)NCC3CCCC3)cc21

Ki (Cavia porcellus [13]): 86.8 nM
Kb (Cavia porcellus [3]): 14.2 nM
SMILES: COc1cc(C(=O)NS(=O)(=O)c2ccccc2)ccc1Cn1ccc2ccc(C(=O)NCC3CCCC3)cc21
Inhibition (Cavia porcellus [11]): 46%

pKB [5]: 7.72
SMILES: CCCn1cc(Cc2ccc(C(=O)O)cc2OC)c2cc(NC(=O)OC3CCCC3)ccc21

Kb (Cavia porcellus [3]): 7.73 nM
SMILES: COc1cc(C(=O)NS(=O)(=O)c2ccccc2)ccc1Cn1c2c(c3ccc(NC(=O)CC4CCCC4)cc31)CCCC2

From ChEMBL document CHEMBL1125464, “1,3,6-trisubstituted indoles as peptidoleukotriene antagonists: benefits of a second, polar, pyrrole substituent” (J Med Chem, 1992)
